Test results taken from ChEMBL document CHEMBL4017470, “One drug for two targets: Biological evaluation of antiretroviral agents endowed with antiproliferative activity” (Bioorg Med Chem Lett, 2017).
In brackets after ≈: the same amount, converted by molar mass.

Tests used:
[1] = Selectivity index, ratio of IC50 for HEK293 cells to IC50 for human HT-29 cells; assay type: functional
HT-29 [2] = test: Down regulation of c-Myc expression in human HT-29 cells assessed as c-Myc expression level at 20 uM after 48 hrs by RT-qPCR analysis relative to control; assay type: functional
Procedure, shortened: (§1)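 HT-29 cells were incubated 48 h with compound, with DMSO as the vehicle control and resveratrol as the positive control. Total RNA was extracted, reverse-transcribed to cDNA, and hTERT or c-Myc quantified by RT-qPCR. Expression was normalized to β-actin and given as % of the DMSO control (100%). At least three measurements per case; mean ± SEM; one-sample t-test.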

HEK293 = test: Growth inhibition of HEK293 cells after 2 days by MTT assay; assay type: cell-based; details: Homo sapiens, HEK293, 48 h
MCF7 = test: Growth inhibition of human MCF7 cells after 2 days by MTT assay; assay type: functional, cell-based; details: MCF7, 48 h
HT-29 [3] = test: Growth inhibition of human HT-29 cells after 2 days by MTT assay; assay type: functional, cell-based; details: HT-29, 48 h
HT-29 [4] = test: Down regulation of hTERT expression in human HT-29 cells assessed as hTERT expression level at 20 uM after 48 hrs by RT-qPCR analysis relative to control; assay type: functional; procedure, shortened: as §1
[5] = Selectivity index, ratio of IC50 for BAEC cells to IC50 for human MCF7 cells; assay type: functional
[6] = Selectivity index, ratio of IC50 for HEK293 cells to IC50 for human Ramos cells; assay type: functional
[7] = Selectivity index, ratio of IC50 for BAEC cells to IC50 for human HT-29 cells; assay type: functional
[8] = Selectivity index, ratio of IC50 for BAEC cells to IC50 for human Ramos cells; assay type: functional
[9] = test system: Human immunodeficiency virus 1; test: Antiviral activity against HIV-1 NL4.3 infected in human TZM-b1 cells pretreated for 1 hr followed by viral infection measured after 2 days by CPRG assay; assay type: functional, cell-based; details: Human immunodeficiency virus 1, NL4.3, TZM-b1
[10] = Selectivity index, ratio of IC50 for HEK293 cells to IC50 for human MCF7 cells; assay type: functional
[11] = Growth inhibition of BAEC after 2 days by MTT assay; assay type: cell-based; details: Bos taurus, 48 h
[12] = Cytotoxicity against human TZM-b1 cells by XTT assay; assay type: cell-based; details: read-out: LD50 (the source's name)
Ramos = test: Growth inhibition of human Ramos cells after 2 days by MTT assay; assay type: functional, cell-based; details: 48 h
HT-29 [13] = test: Down regulation of c-Myc expression in human HT-29 cells assessed as c-Myc expression level at 1 uM after 48 hrs by RT-qPCR analysis relative to control; assay type: functional; procedure, shortened: as §1
HT-29 [14] = test: Down regulation of hTERT expression in human HT-29 cells assessed as hTERT expression level at 1 uM after 48 hrs by RT-qPCR analysis relative to control; assay type: functional; procedure, shortened: as §1
[15] = Metabolic stability in human liver microsomes at 50 uM measured after 60 mins in presence of NADPH generating system by LC-UV-MS method; assay type: ADME, microsome; details: read-out: Stability
[16] = Apparent permeability of the compound in phosphate buffer at pH 7.4 by PAMPA; assay type: physicochemical
[17] = Aqueous solubility of the compound in water at 1 mg after 24 to 36 hrs by LC-MS/MS analysis; assay type: physicochemical
HT-29 [18] = test: Down regulation of hTERT expression in human HT-29 cells assessed as hTERT expression level at 5 uM after 48 hrs by RT-qPCR analysis relative to control; assay type: functional; procedure, shortened: as §1
HT-29 [19] = test: Down regulation of c-Myc expression in human HT-29 cells assessed as c-Myc expression level at 5 uM after 48 hrs by RT-qPCR analysis relative to control; assay type: functional; procedure, shortened: as §1

SMILES	Ratio IC50 [1]	IC50 (HEK293) [µM]	IC50 (MCF7) [µM]	IC50 (HT-29 [3]) [µM]	Ratio IC50 [5]	Ratio IC50 [6]	Ratio IC50 [7]	Ratio IC50 [8]	IC50 [9] [µM]	Ratio IC50 [10]	IC50 [11] [µM]	CC50 [12] [µM]	IC50 (Ramos) [µM]	Activity (HT-29 [13]) [%]	Activity (HT-29 [14]) [%]	Papp [16] [×10⁻⁶ cm/s]	also measured
CCc1ccc(CCNC2=NC(=O)/C(=C/c3ccc(-c4ccc(C(=O)O)c(O)c4)o3)S2)cc1	0.13	3.4	4.5	26	4.44	0.09	0.77	0.54	1	0.76	20	> 50	37				Activity (HT-29 [2]): 67%; Activity (HT-29 [4]): 56%
O=C1/C(=C/c2ccc(-c3cc(C(F)(F)F)ccc3Cl)o2)SC(=S)N1Cc1ccc(F)cc1	0.52	2.4	1.2	4.6	1.83	0.59	0.48	0.53	17.3	2	2.2	> 50	4.1	69	37		
O=C(O)c1ccc(-c2ccc(/C=C3\SC(=S)N(CCc4ccc(Cl)c(Cl)c4)C3=O)o2)cc1O	<0.29	29	> 100	> 100	<0.86	<0.29	<0.86	<0.86	4.8	<0.29	86	> 50	> 100				
O=C1N=C(N2CCOCC2)S/C1=C\c1ccc(-c2ccc(C(=O)O)c(O)c2)o1	23.04	53	21	2.3	3.62	16.9	33.04	24.2	13.4	2.52	76	> 50	3.14	60	51	1.28	remaining at 1 h, 50 µM [15]: 98.7%; solubility [17]: 9.7 µM (≈ 3.88 µg/mL)
O=C1N=C(Nc2ccc(F)c(Cl)c2)S/C1=C\c1ccc(-c2ccc(C(=O)O)c(O)c2)o1	10.91	12	13	1.1	1.92	3.9	22.72	8	1	0.92	25	> 50	3.1	60	53	1.58	remaining at 1 h, 50 µM [15]: 99.1%; solubility [17]: 11.8 µM (≈ 5.41 µg/mL)
O=C1/C(=C/c2ccc(-c3cc(C(F)(F)F)ccc3Cl)o2)SC(=S)N1Cc1ccc(Cl)cc1	0.51	4.2	1.13	8.3	2.12	1.1	0.29	0.63	6.9	3.72	2.4	> 50	3.8				Activity (HT-29 [18]): 53%; Activity (HT-29 [19]): 100%
O=C1N=C(NCCc2ccc(Cl)c(Cl)c2)S/C1=C\c1ccc(-c2ccc(C(=O)O)c(O)c2)o1		> 100	> 100	> 100					1.8		> 100	> 50	> 100				
Cn1c(=O)c2c(ncn2C)n(C)c1=O [CAFFEINE]																< 0.1	
CC(C)NCC(O)COc1cccc2ccccc12 (stereo not drawn) [PROPRANOLOL]																9.68	
Cc1nnc(C(=O)NC(C)(C)c2nc(C(=O)NCc3ccc(F)cc3)c(O)c(=O)n2C)o1 [RALTEGRAVIR]									0.021			> 50					
Oc1ccc(/C=C/c2cc(O)cc(O)c2)cc1 [RESVERATROL]		17	34	137							57		37	47	28		
C[C@]12CC[C@H]3[C@@H](CCC4=CC(=O)CC[C@@]43C)[C@@H]1CC[C@@H]2O [TESTOSTERONE]																	remaining at 1 h, 50 µM [15]: 76.2%
